Screening results from PubChem BioAssay.
In the library only some 1.6% were active in any assay of this set; here they are far more common.
eIF4E-4G inh = blocks eIF4E binding to eIF4G. TR-FRET eIF4E-eIF4GI(517-606) binding, 2 h. inhibition, % at 21.7 µM. 0.37% of 220,000 active;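 note: 0% = full FRET control wells and 100% = background wells lacking eIF4GI fragment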
UBC9 SUMO inh = SUMOylation inhibition | inhibition, % at 35 µM | HTRF SUMOylation assay, SAE1/SAE2 + UBC9, in vitro | 0.36% of 290,000 active | P63279; in the data active = inhibition above about 50%, passing the limit was not always enough
Target sequence (P63279 whole entry, looked up): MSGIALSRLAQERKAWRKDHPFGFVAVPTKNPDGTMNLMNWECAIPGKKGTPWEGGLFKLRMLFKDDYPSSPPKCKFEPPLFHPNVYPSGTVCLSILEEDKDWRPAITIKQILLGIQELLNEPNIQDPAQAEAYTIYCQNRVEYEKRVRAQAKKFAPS
NCF1 inh = p47phox (human) inhibition. P14598. p47phox/p22phox peptide binding, fluorescence polarization, 2 h. inhibition, % at 24.7 µM. 0.53% of 220,000 active;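 note: 0% = p47phox with labelled peptide and 100% = labelled peptide alone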
Target sequence (P14598 whole entry, looked up): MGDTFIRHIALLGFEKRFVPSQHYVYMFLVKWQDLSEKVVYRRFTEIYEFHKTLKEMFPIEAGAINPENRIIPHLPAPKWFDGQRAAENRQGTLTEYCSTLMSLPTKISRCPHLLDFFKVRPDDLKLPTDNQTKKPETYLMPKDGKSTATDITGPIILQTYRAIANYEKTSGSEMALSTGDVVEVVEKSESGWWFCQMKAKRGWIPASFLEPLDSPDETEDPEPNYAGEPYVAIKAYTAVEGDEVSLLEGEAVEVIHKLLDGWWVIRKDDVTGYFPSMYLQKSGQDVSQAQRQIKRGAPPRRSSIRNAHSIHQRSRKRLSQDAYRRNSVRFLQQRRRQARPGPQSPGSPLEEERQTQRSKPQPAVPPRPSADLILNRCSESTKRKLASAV
14-3-3 Bad PPI = disrupts binding of bovine 14-3-3 zeta to phospho-Bad peptide. AID 781. inhibition, % at 21.7 µM. 0.71% of 220,000 active. P63103. TR-FRET 14-3-3zeta/Dy647-pBad peptide displacement, 1 h;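 active = inhibition above about 70%, limit read from the data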;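 note: 0% = full 14-3-3 plus peptide FRET controls and 100% = background without 14-3-3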
p97 ATPase inh = inhibitors of human p97 ATPase | inhibition, % at 8 µM | P55072 | AID 1481 | recombinant p97 ATPase, Kinase-Glo ATP luminescence, 3 h | 0.42% of 220,000 active; in the data active = inhibition above about 15%;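 note: 0% = DMSO vehicle and 100% = wells lacking enzyme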
Tb MetRS inh = Trypanosoma brucei MetRS inhibition; purified T. brucei MetRS, ATP depletion, Kinase-Glo luminescence; inhibition, % at 11.9 µM; 0.4% of 360,000 active; AID 624268;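 active = inhibition above a per-plate cutoff of the control wells' mean inhibition plus 3 SD, cut at about 5.5% in these data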;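 note: 0% = DMSO wells median and 100% = median of wells with control inhibitor compound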
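technique = Kinase-Glo luminescence, ATP depletion format | system = purified MetRS (methionyl-tRNA synthetase) enzyme from Trypanosoma brucei | timing = 15 min preincubation, 2 h reaction, all 25 °C | evaluation = percent inhibition versus plate control medians | dosing = single dose, 11.9 µM final nominal, 0.9% final DMSO | also added = substrates ATP, L-methionine and bulk Escherichia coli tRNA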
* marks the source's active call; other numbers are inactive results; nt = no result given; [ ] = remark or other dose.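 Rule for the calls, unless noted: active = inhibition above about 30% (limit read from the data); inactive = the rest.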

SMILES	eIF4E-4G inh	UBC9 SUMO inh	NCF1 inh	14-3-3 Bad PPI	p97 ATPase inh	Tb MetRS inh
CSc1ccccc1NC(=O)c1ccccc1C	46.5*	6.6	-4.7	-8.0	4.5	-1.0
O=C(NCc1ccco1)c1cccn2c(=O)c3cc4ccccc4cc3nc12	-55.5	77.8*	17.3	25.2	-0.1	nt
COC(=O)c1sccc1NC(=O)Nc1ccc(F)cc1F	nt	-9.0	nt	nt	nt	-0.4
Cc1ccc(NC(=O)CN(C)C(=O)COC(=O)C2=COCCO2)cc1	nt	nt	nt	nt	nt	-0.4
NC(=O)[C@H](Cc1cc2ccccc2s1)NC(=O)[C@@H]1CC2(CC(c3cccc(NC(=O)[C@@H]4CCC(=O)N4)c3)=NO2)CN1C(=O)/C=C/Sc1ccccc1 (some centres undefined)	-5.0	-2.4	-32.4	-6.9	17.2*	-0.1
CC(C)c1ccc(O)c(NC(=S)NC(=O)c2ccc3c(c2)OCO3)c1	nt	-26.3	nt	nt	nt	0.1
COc1ccc(C(CCNC(C)c2ccccc2)C(C)C)cc1 (centres undefined)	1.9	4.9	42.2*	-4.0	6.6	-0.9
COc1cc(CCC(=O)Nc2ccc(Br)c(C(F)(F)F)c2)cc(OC)c1OC	-1.0	8.4	-14.5	-5.6	-5.7	-0.3
O=C(O)CSc1c2c(nc3cc(C(=O)N4CCOCC4)ccc13)CCCC2	5.3	-2.8	-0.8	81.8*	-4.9	0.2
COc1cc(C)c(CNc2ccc(OC)c(OC)c2)cc1C	12.5	38.4	17.1	80.1*	6.5	nt
CCCCN(C(=O)Cc1cccs1)c1nnc(-c2cccnc2)s1	8.2	15.8	-25.0	70.7*	-1.8	-0.9
O=C(C#Cc1ccccc1)c1cccc([N+](=O)[O-])c1	2.0	10.2	-10.8	-9.1	14.7*	-0.5
NC1=NC[C@@H](Cc2ccc(O)cc2)N1CCc1cccc2ccccc12	-1.8	-3.4	6.6	3.0	nt	-0.3
Cc1cc(C)n2cnnc2n1	-0.1	7.1	-50.2	-2.2	-2.0	-0.3
CCOCCCNC(=O)CN1CCN(c2ccc(F)cc2)CC1	0.1	20.9	-22.5	73.5*	2.7	-0.4
O=C(O)C1Nc2c(cccc2C(F)(F)F)C2C=CCC12 (centres undefined)	nt	22.9	nt	nt	nt	nt
CC(=O)Nc1ccc(N=Cc2nc(-c3ccc(C)cc3)oc2O)cc1	-4.9	14.3	-32.8	69.1	-3.1	0.2
O=C(/C=C/c1ccc2c(c1)OCO2)c1ccc[nH]1	8.1	25.9	81.2*	-2.4	-7.9	-1.4
Cc1ccc(NC(=O)CN2C(=O)S/C(=C/c3ccc(-c4cccc(C(=O)O)c4)o3)C2=O)cc1	43.4*	80.8*	-22.6	88.2*	3.5	-0.2
CCCCNC(=O)C(NC(=O)c1ccc(-c2ccccc2)cc1)C(=O)c1ccccc1 (centres undefined)	nt	nt	nt	nt	nt	0.1
CCOC(=O)c1ccc2c(c1)nc(SCC(=O)c1cc3ccccc3o1)n2CC	40.4*	16.8	-117.5	-6.3	4.3	0.2
Cc1ccc(Cl)cc1NC(=O)COC(=O)c1ccc(COc2ccc3c(C)cc(=O)oc3c2)cc1	24.7	12.7	-11.6	78.1*	-6.6	nt
Oc1ccccc1CNc1cnc2ccccc2c1	3.9	3.7	-3.9	10.2	0.6	-0.8
C[C@H]1[C@@H](Cc2cc(Cl)cc(Cl)c2)N(c2ccccc2)c2ccccc2CN1Cc1ccccc1	nt	nt	nt	nt	nt	-0.6
Clc1ccc(Cc2ccc(SCc3ccccc3)nn2)c(Cl)c1	-12.1	-31.7	-5.0	71.9*	-1.2	-0.7
SMILES	eIF4E-4G inh	UBC9 SUMO inh	NCF1 inh	14-3-3 Bad PPI	p97 ATPase inh	Tb MetRS inh
O=C(c1ccc(F)cc1)N1CCN(C2CCCCC2)CC1	nt	23.4	nt	nt	nt	-1.2
O=C(O)C1=CC[C@@H](c2ccc(Cl)cc2)N(S(=O)(=O)c2ccc(Cl)cc2)[C@H]1c1ccccc1	nt	nt	nt	nt	nt	0.2
COc1ccc(CNC(=S)Nc2ccc(S(N)(=O)=O)cc2)cc1	-0.4	16.8	-4.8	-3.9	-1.0	-0.1
Cc1c(N)cc(N)cc1C(=O)O	-0.8	48.9	-1.0	84.0*	0.0	0.2
CCc1cccc(NS(=O)(=O)c2ccc3c(c2)oc(=O)n3C)c1	1.7	26.7	40.4*	1.7	5.9	-0.3
COc1ccc(C)cc1NC(=O)C1CCCCN1S(=O)(=O)c1ccccc1 (centres undefined)	nt	nt	nt	nt	nt	-0.2
O=C(c1cnn2c(-c3ccccc3)cc(-c3ccccc3)nc12)N1CCN(Cc2ccccc2)CC1	nt	nt	nt	nt	nt	-0.1
COc1cc(/C=C(/C#N)c2nc(-c3cc4ccccc4oc3=O)cs2)cc([N+](=O)[O-])c1O	61.6*	4.5	-29.2	96.6*	5.7	nt
Cc1ccc2nc(SCC(=O)NCc3cccs3)[nH]c2c1	0.6	21.6	-2.4	6.8	-4.3	2.8
Cc1c(OC(=O)c2ccc([N+](=O)[O-])cc2)c2c(c[n+]1C)COC(C)(C)OC2	40.5*[fluorescence artefact?]	-3.8	-0.9	50.7	5.6	-1.1
CC1CCN(CCCOc2ccc(Br)cc2Cl)CC1	-0.9	4.2	-10.2	34.3	1.2	4.0
COc1ccc(OC)c2c1C(=O)c1ccccc1C2=O	3.7	50.1*	36.1*	4.2	1.3	nt
CCCCn1c(=N)n(CC(=O)c2ccc(OC)cc2)c2ccccc21	83.2*	-3.0	3.1	-3.7	0.1	nt
Fc1ccc(-n2c(-c3cccs3)nc3nc4ccccc4nc32)cc1	3.8	-1.7	-4.7	16.0	4.1	0.0
C=CC[C@H](CC(=O)N[C@H](CO)Cc1ccccc1)C(=O)N[C@@H](COC(=O)[C@H](CC=C)CC(=O)OC(C)(C)C)Cc1c[nH]c2ccccc12	nt	nt	nt	nt	nt	-0.2
COc1ccccc1-c1csc(-n2ncc(C#N)c2N)n1	nt	8.4	nt	nt	nt	0.4
COC(=O)c1ccc(C2c3c(n[nH]c3C)C(=O)N2c2ccc(C)cc2)cc1 (centres undefined)	-1.4	-4.4	-3.3	2.3	-1.1	0.3
Nc1nc(-c2ccco2)c(-c2ccco2)s1	1.8	70.5	-23.1	-7.4	20.5*	-1.1
CCn1c(-c2nn(-c3ccc(C)cc3)ccc2=O)n[nH]c1=S	-6.5	18.8	-8.5	88.2*	-0.8	-0.7
Cc1cc(NC(=O)CS(=O)c2cn(Cc3cccc(Cl)c3)c3ccccc23)no1 (centres undefined)	nt	nt	nt	nt	nt	-0.3
Cc1c(/C=N/n2cnnc2)c2ccccc2n1C	-0.9	13.6	-5.3	71.4*[fluorescence artefact?]	4.8	-1.7
O=C(COC(=O)c1ccccn1)Nc1cccc(Cl)c1	2.3	6.1	35.9*	-12.7	4.2	-1.2
O=C(CN1CCCCC1)Nc1ccc(F)c(Cl)c1	0.8	-2.1	-4.4	-16.6	3.3	-0.4
Cc1ccc(Cl)cc1NC(=S)N/N=C/c1cccc2ccccc12	4.8	-19.2	-30.1	33.2	-3.0	0.6
CCN(CC)S(=O)(=O)c1cc(NC(=O)Cn2ncc(Cl)c(Cl)c2=O)ccc1C	12.8	66.5*	-0.4	28.1	3.5	-0.9
O=C(O)CCN1C(=O)/C(=C/c2ccc(-c3nc4ccccc4s3)o2)SC1=S	18.4	45.8	8.4	22.2	2.8	0.1
